Like-named read-outs stand apart in the source and are kept apart here.
Experiments:
[1] = system: THLE-2 cells (no enzyme, Ad-Null); experiment: TeamChip metabolism-induced toxicity assay, no enzyme control; assay type: cell-based; conditions: Homo sapiens, read-out: IC50, No enzyme
[2] = system: CYP2C9 (expressed drug-metabolizing enzyme); experiment: TeamChip metabolism-induced toxicity assay, CYP2C9; assay type: cell-based; conditions: human
[3] = system: CYP2D6 (expressed drug-metabolizing enzyme); experiment: TeamChip metabolism-induced toxicity assay, CYP2D6; assay type: cell-based; conditions: human
[4] = system: CYP3A4 (expressed drug-metabolizing enzyme); experiment: TeamChip metabolism-induced toxicity assay, CYP3A4; assay type: cell-based; conditions: human, IC50, CYP3A4, Ad-CYP3A4 15 MOI; compound 48 h; n = 4
[5] = system: CYP1A2 (expressed drug-metabolizing enzyme); experiment: TeamChip metabolism-induced toxicity assay, CYP1A2; assay type: cell-based; conditions: human
[6] = system: UGT1A4 (expressed metabolising enzyme); experiment: TeamChip metabolism-induced toxicity assay, UGT1A4; assay type: cell-based; conditions: human, IC50, UGT1A4, Ad-UGT1A4 15 MOI; compound 48 h; n = 4
[7] = system: P450 Mix: CYP2C9, CYP2D6, CYP3A4, CYP1A2, CYP2E1 (expressed); experiment: TeamChip metabolism-induced toxicity assay, P450 Mix; assay type: cell-based; conditions: human
[8] = system: All Mix: CYP2C9, CYP2D6, CYP3A4, CYP1A2, CYP2E1, UGT1A4 (expressed); experiment: TeamChip metabolism-induced toxicity assay, All Mix; assay type: cell-based; conditions: human
[9] = system: CYP2E1 (expressed drug-metabolizing enzyme); experiment: TeamChip metabolism-induced toxicity assay, CYP2E1; assay type: cell-based; conditions: human
Method in brief: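 THLE-2 cells in Matrigel spotted onto micropillars at 4°C, held 18 h at 37°C, transduced 1 d with recombinant adenovirus carrying the enzyme gene (Ad-Null as no-enzyme control). Then exposed 2 d to test compound in BEGM. Washed twice in DPBS, Live/Dead stained 1 h in the dark, chip scanned.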

[10] = system: HepaRG cells in 2D culture; conditions: read-out: IC50, HepaRG cells in 2D culture; cited from earlier work
[11] = system: HepaRG cells in 3D culture; conditions: read-out: IC50, HepaRG cells in 3D culture; cited from earlier work
THLE-2 cells [12] = experiment: Apoptosis assay; assay type: cell-based, human; conditions: THLE-2 cells on the TeamChip
THLE-2 cells [13] = experiment: Intracellular GSH assay on the TeamChip; assay type: cell-based, human; conditions: exposed to 5 μM ketoconazole, at varying concentrations of acetaminophen
Method in brief: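 THLE-2 cells in Matrigel spots on a micropillar chip, transduced with 15 MOI Ad-CYP3A4 or Ad-Null (control) for 1 d. Then exposed for 48 h to varying test compound with 5 μM CYP3A4 inhibitor. Washed twice in DPBS, stained 20 min in the dark with thiol green dye (intracellular GSH kit), chip scanned, GSH quantified; n = 3.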

intracellular GSH concentrations in CYP3A4-expressing THLE-2 cells (THLE-2 cells [13]) | Compound | IC50 ([1]; 48 h) | IC50 ([1]; THLE-2, 48 h) | IC50 at 48 h [2] | IC50 at 48 h [3] | IC50 at 48 h [4] | IC50 at 48 h [5] | IC50 at 48 h [6] | IC50 at 48 h [7] | IC50 at 48 h [8] | IC50 at 2 d [9] | IC50 [10] | IC50 [11] | number of apoptotic cells (THLE-2 cells [12])
– | CC(=O)Nc1ccc(O)cc1 [Acetaminophen, acetaminophen] | 1500 ± 63 µM | 1400 ± 250 µM | 930 ± 41 µM | 1100 ± 71 µM | […] | 820 ± 21 µM | 2100 ± 52 µM | 240 ± 74 µM | 640 ± 100 µM | 180 µM | 26300 µM | 2700 µM | –
– | Nc1c(CC(=O)O)cccc1C(=O)c1ccc(Br)cc1 [Bromfenac, bromfenac] | 210 ± 17 µM | 190 ± 12 µM | 120 ± 6 µM | 170 ± 39 µM | […] | 190 ± 37 µM | 210 ± 14 µM | 220 ± 24 µM | […] | – | – | – | –
– | COc1cccc2c1C(=O)c1c(O)c3c(c(O)c1C2=O)C[C@@](O)(C(=O)CO)C[C@@H]3O[C@H]1C[C@H](N)[C@H](O)[C@H](C)O1 [Doxorubicin, doxorubicin] | – | – | – | – | – | – | – | – | – | – | – | – | increased the number of apoptotic cells in a dose-dependent manner
– | CC(C)C(=O)Nc1ccc([N+](=O)[O-])c(C(F)(F)F)c1 [Flutamide, flutamide] | 45 ± 1.6 µM | 37 ± 9.7 µM | 25 ± 4.8 µM | 27 ± 5.1 µM | […] | 18 ± 0.5 µM | 38 ± 1.8 µM | 18 ± 4.1 µM | 17 ± 1.1 µM | – | – | – | –
– | CN1CCN(CCCN2c3ccccc3Sc3ccc(C(F)(F)F)cc32)CC1 [Trifluoperazine, trifluoperazine] | 75 ± 11 µM | 80 ± 9.4 µM | 75 ± 12 µM | 69 ± 9.3 µM | 110 ± 7.3 µM | 120 ± 5.1 µM | 100 ± 12 µM | 53 ± 13 µM | 110 ± 10 µM | – | – | – | –
– | Cc1c(C)c2c(c(C)c1O)CCC(C)(COc1ccc(CC3SC(=O)NC3=O)cc1)O2 (centres unmarked) [Troglitazone, troglitazone] | 110 ± 15 µM | 92 ± 6.4 µM | 50 ± 4.9 µM | 77 ± 4.2 µM | […] | 39 ± 6.6 µM | 150 ± 11 µM | 51 ± 4.3 µM | 62 ± 2.9 µM | – | – | – | –
unchanged | CC(=O)N1CCN(c2ccc(OCC3COC(Cn4ccnc4)(c4ccc(Cl)cc4Cl)O3)cc2)CC1 (centres unmarked) [ketoconazole] | – | – | – | – | – | – | – | – | – | – | – | – | –

From paper PMC4132844 (Nature communications, 2014)
